# In ChEMBL document CHEMBL1144642, “Antiproliferative activity of 2-alkyl-4-halopiperidines and 2-alkyl-4-halo-1,2,5,6-tetrahydropyridines in solid tumor cell lines” (2007):
# Tests used:
# Type in all cases: functional
# [1] = system: WiDr; experiment: Antiproliferative activity against human WiDr cells after 48 hrs by SRB assay
# Outline: (§1)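 NCI protocol, SRB read-out after 48 h continuous drug exposure. GI50, TGI and LC50 derived; 100 μM was the top concentration tested, with TGI and LC50 reported only when under 100 μM. GI50 values are means of two to four experiments ± standard deviation.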
# [2] = system: A2780; experiment: Antiproliferative activity against human A2780 cells after 48 hrs by SRB assay; conditions: A2780, 48 h; outline: as §1
# [3] = system: SW1573; experiment: Antiproliferative activity against human SW1573 cells after 48 hrs by SRB assay; conditions: SW1573, 48 h; outline: as §1
# [4] = system: SW1573; experiment: Cell cycle arrest in human SW1573 cells assessed as accumulation at G2/M phase at 10 uM after 24 hrs relative to control
# Outline: (§2)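 Cells seeded at 0.7–1 × 10⁶ per well and left 24 h, then exposed 24 h to 10 or 20 μM beside untreated controls. Trypsinized, fixed in ice-cold 70% ethanol overnight at −20 °C, treated with RNAse and propidium iodide 30 min at 37 °C in the dark. DNA content read by flow cytometry (25,000 cells/sample); G2/M percentage compared with control.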
# [5] = system: WiDr; experiment: Cell cycle arrest in human WiDr cells assessed as accumulation at G2/M phase at 10 uM after 24 hrs relative to control; outline: as §2
# [6] = system: SW1573; experiment: Cell cycle arrest in human SW1573 cells assessed as accumulation at G2/M phase at 20 uM after 24 hrs relative to control; outline: as §2
# [7] = system: WiDr; experiment: Cell cycle arrest in human WiDr cells assessed as accumulation at G2/M phase at 20 uM after 24 hrs relative to control; outline: as §2
Structure (SMILES),GI50 [1] [µM],GI50 [2] [µM],GI50 [3] [µM],also measured
Cc1ccc(S(=O)(=O)N2CC[C@@H](Br)C[C@@H]2Cc2ccccc2)cc1,37,63,73,–
CCCCCCC[C@H]1C[C@H](Cl)CCN1S(=O)(=O)c1ccc(C)cc1,54,> 100,> 100,–
CCCCCCCC1C=C(Br)CCN1S(=O)(=O)c1ccc(C)cc1 (centres undefined),40,> 100,49,–
Cc1ccc(S(=O)(=O)N2CC[C@@H](Br)C[C@@H]2CC(C)C)cc1,14,39,22,–
Cc1ccc(S(=O)(=O)N2CC[C@@H](Cl)C[C@@H]2Cc2ccccc2)cc1,20,19,12,TGI [2]: 50 µM; TGI [3]: 66 µM
Cc1ccc(S(=O)(=O)N2CCC(Cl)=CC2c2ccccc2)cc1 (centres undefined),18,17,16,LC50 (50% lethal concentration) [1]: 91 µM; TGI [1]: 77 µM; LC50 (50% lethal concentration) [2]: 86 µM; TGI [2]: 42 µM; LC50 [3]: 87 µM; TGI [3]: 37 µM
Cc1ccc(S(=O)(=O)N2CCC(Cl)=CC2CC(C)C)cc1 (centres undefined),21,35,31,–
Cc1ccc(S(=O)(=O)N2CC[C@@H](Br)C[C@@H]2c2ccccc2)cc1,36,> 100,> 100,–
Cc1ccc(S(=O)(=O)N2CC[C@@H](Cl)C[C@@H]2CC(C)C)cc1,22,36,19,–
CCCCCCC[C@H]1C[C@H](Br)CCN1S(=O)(=O)c1ccc(C)cc1,> 100,> 100,> 100,–
Cc1ccc(S(=O)(=O)N2CC[C@@H](Cl)C[C@@H]2c2ccccc2)cc1,37,> 100,> 100,–
Cc1ccc(S(=O)(=O)N2CCC(Cl)=CC2Cc2ccccc2)cc1 (centres undefined),3.3,4.8,6.6,Activity [4]: 25%; LC50 (50% lethal concentration) [1]: 79 µM; TGI [1]: 14 µM; Activity [5]: 53%; Activity [6]: 38%; Activity [7]: 81%
Cc1ccc(S(=O)(=O)N2CC=C(Br)CC2)cc1,> 100,> 100,> 100,–
Cc1ccc(S(=O)(=O)N2CCC(Br)=CC2c2ccccc2)cc1 (centres undefined),29,49,54,–
Cc1ccc(S(=O)(=O)N2CCC(Br)CC2)cc1,> 100,> 100,> 100,–
Cc1ccc(S(=O)(=O)N2CCC(Br)=CC2CC(C)C)cc1 (centres undefined),16,36,26,–
Cc1ccc(S(=O)(=O)N2CC[C@@H](Cl)C[C@@H]2C2CCCCC2)cc1,15,72,53,–
Cc1ccc(S(=O)(=O)N2CCC(Br)=CC2C2CCCCC2)cc1 (centres undefined),18,44,65,–
Cc1ccc(S(=O)(=O)N2CCC(Br)=CC2Cc2ccccc2)cc1 (centres undefined),24,27,21,TGI [1]: 71 µM; TGI [2]: 77 µM; TGI [3]: 78 µM
Cc1ccc(S(=O)(=O)N2CC=C(Cl)CC2)cc1,> 100,> 100,> 100,–
Cc1ccc(S(=O)(=O)N2CC[C@@H](Br)C[C@@H]2C2CCCCC2)cc1,14,> 100,82,–
CCCCCCCC1C=C(Cl)CCN1S(=O)(=O)c1ccc(C)cc1 (centres undefined),50,92,49,–
Cc1ccc(S(=O)(=O)N2CCC(Cl)=CC2C2CCCCC2)cc1 (centres undefined),24,39,62,–
Cc1ccc(S(=O)(=O)N2CCC(Cl)CC2)cc1,> 100,> 100,> 100,–
